For experiment [1], the target named is Serine/threonine-protein kinase B-raf (Homo sapiens, UniProt P15056, V600E). The experiment in a line: Inhibition of BRAF V600E mutant (unknown origin) using Ser/Thr 03 as substrate after 1 hr in presence of ATP by Z'-LYTE assay.
Experiment [2] concerns the target T1, Mitogen-activated protein kinase 14 (Homo sapiens, UniProt Q16539). Nature of the experiment: Inhibition of p38 alpha (unknown origin) at 10 uM using Ser/Thr 15 as substrate incubated for 1 hr in presence of ATP by Z'-Lyte assay relative to control. Put shortly:
(§1)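 Run by a commercial kinase profiling service at 100 µM ATP. Single-point screening was followed by 5-point titration (1 nM, 10 nM, 100 nM, 1 µM, 10 µM) for IC50.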

In experiment [3] the test system is Serine/threonine-protein kinase B-raf (Homo sapiens), P15056 [V600E]. Nature of the experiment: Inhibition of BRAF V600E mutant (unknown origin) at 10 uM using Ser/Thr 03 as substrate after 1 hr in presence of ATP by Z'-LYTE assay relative to control. Put shortly: as §1
Experiment [4] addresses T1, Mitogen-activated protein kinase 14. The experiment in a line: Inhibition of p38 alpha (unknown origin) using Ser/Thr 15 as substrate incubated for 1 hr in presence of ATP by Z'-Lyte assay.
Another experiment concerns LOX IMVI. Nature of the experiment: cells. It counts as functional, cell-based. Particulars: Homo sapiens, 24 h.

The values that follow come from ChEMBL document CHEMBL4732217, “Design, synthesis, biological evaluation, and docking studies of novel (imidazol-5-yl)pyrimidine-based derivatives as dual BRAF/p38α inhibitors” (Eur J Med Chem, 2021).

Serine/threonine-protein kinase B-raf, sequence (P15056 2-766 V600E limits assumed): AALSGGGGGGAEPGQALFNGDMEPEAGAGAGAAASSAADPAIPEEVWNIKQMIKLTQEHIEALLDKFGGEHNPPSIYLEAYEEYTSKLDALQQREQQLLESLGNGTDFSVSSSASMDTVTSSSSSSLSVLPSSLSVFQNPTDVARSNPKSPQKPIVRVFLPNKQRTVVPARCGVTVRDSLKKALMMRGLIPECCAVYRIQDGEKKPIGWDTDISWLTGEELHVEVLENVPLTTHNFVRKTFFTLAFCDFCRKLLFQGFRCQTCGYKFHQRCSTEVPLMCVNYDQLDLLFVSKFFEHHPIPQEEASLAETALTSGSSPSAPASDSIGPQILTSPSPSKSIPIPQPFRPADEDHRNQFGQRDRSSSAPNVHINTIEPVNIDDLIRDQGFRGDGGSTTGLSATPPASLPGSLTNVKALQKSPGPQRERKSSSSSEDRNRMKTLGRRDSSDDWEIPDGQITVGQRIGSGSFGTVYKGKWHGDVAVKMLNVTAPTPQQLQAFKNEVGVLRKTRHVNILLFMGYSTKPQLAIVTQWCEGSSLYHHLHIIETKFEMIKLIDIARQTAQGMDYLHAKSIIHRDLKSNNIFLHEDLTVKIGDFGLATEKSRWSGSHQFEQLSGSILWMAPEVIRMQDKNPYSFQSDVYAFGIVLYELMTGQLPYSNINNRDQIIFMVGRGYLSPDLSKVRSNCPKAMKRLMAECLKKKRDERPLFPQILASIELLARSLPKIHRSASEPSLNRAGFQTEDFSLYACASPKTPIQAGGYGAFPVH
Serine/threonine-protein kinase B-raf (Homo sapiens), P15056 [V600E], sequence (P15056 whole entry V600E): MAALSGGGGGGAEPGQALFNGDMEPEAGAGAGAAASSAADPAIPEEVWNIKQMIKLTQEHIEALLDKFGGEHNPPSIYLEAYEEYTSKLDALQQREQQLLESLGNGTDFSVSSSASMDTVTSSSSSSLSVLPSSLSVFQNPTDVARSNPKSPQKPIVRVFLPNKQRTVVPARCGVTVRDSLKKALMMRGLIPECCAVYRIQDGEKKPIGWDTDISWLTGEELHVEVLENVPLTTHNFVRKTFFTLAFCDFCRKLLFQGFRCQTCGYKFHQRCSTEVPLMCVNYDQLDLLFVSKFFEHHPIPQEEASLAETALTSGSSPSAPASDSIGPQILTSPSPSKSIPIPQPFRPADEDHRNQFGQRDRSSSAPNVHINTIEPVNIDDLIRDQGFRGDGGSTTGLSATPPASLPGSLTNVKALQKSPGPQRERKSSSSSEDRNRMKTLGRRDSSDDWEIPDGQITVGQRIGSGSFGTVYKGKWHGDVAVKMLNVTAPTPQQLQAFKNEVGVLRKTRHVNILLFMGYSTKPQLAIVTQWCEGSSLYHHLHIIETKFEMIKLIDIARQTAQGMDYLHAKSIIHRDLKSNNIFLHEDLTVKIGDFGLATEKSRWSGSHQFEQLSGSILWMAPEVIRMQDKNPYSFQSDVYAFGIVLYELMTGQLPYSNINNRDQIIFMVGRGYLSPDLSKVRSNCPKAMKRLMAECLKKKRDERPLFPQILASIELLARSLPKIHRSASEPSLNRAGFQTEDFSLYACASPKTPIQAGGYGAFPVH
T1 sequence (Q16539 whole entry): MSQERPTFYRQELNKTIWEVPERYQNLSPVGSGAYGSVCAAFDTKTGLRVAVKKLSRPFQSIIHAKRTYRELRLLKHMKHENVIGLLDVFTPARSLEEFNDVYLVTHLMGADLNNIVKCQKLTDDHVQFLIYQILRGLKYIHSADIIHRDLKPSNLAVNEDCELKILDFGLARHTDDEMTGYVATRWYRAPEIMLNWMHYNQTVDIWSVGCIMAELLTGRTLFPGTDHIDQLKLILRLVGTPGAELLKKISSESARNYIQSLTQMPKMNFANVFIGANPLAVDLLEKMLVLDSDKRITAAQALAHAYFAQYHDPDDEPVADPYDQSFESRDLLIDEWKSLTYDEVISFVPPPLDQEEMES

A word on the IC50: it is the concentration at which inhibition is half-maximal. What is called inhibition is the relative decrease from the control value, in per cent. Regarding `O=S(=O)(NCCCNc1nccc(-c2[nH]c(-c3ccccc3)nc2-c2ccc(F)c(O)c2)n1)c1cccc(F)c1`, the IC50 is 0.0303 µM in experiment [1], 0.14 µM in experiment [4] and 7.89 µM with LOX IMVI. For the same compound, the inhibition in experiment [2] is 90.5%; in experiment [3], 100%.

On to `Cc1ccc(S(=O)(=O)NCCCNc2nccc(-c3[nH]c(-c4ccccc4)nc3-c3ccc(F)c(O)c3)n2)cc1`, for which the results for the IC50 (in experiment [1]; in experiment [4]; in the experiment on LOX IMVI) were 0.00868 µM, 0.2 µM and 26.3 µM, respectively. For the same compound, the inhibition is 87.8% in experiment [2] and 101% in experiment [3].

As for `COc1ccc(S(=O)(=O)NCCCNc2nccc(-c3[nH]c(-c4ccccc4)nc3-c3ccc(Cl)c(OC)c3)n2)cc1`, the inhibition in experiment [2] turned out to be 54.6%; in experiment [3], 91.1%. In the experiment on LOX IMVI, this compound came in with an IC50 of 1.8 µM.

Consider `O=S(=O)(NCCCNc1nccc(-c2[nH]c(-c3ccccc3)nc2-c2ccc(F)c(O)c2)n1)c1ccccc1`, for which the half-inhibitory concentration (IC50) in experiment [1] turned out to be 0.00562 µM; in experiment [4], 0.21 µM; in the experiment with LOX IMVI it was 9.58 µM. The inhibition in experiment [2] came to 87%; in experiment [3] it was 98.4%.

Turning to `COc1cc(-c2nc(-c3ccccc3)[nH]c2-c2ccnc(NCCCNS(=O)(=O)c3ccc(Cl)cc3)n2)ccc1Cl`, the inhibition worked out at 52.1% in experiment [2] and 85.1% in experiment [3]. Further, the midpoint of inhibition in the experiment on LOX IMVI, the IC50, lay at 60.9 µM.

As to `O=S(=O)(NCCCNc1nccc(-c2[nH]c(-c3ccccc3)nc2-c2ccc(Cl)c(O)c2)n1)c1ccc(C(F)(F)F)cc1`, the inhibition in experiment [2] worked out at 54.3%; in experiment [3], 99.2%. Further, in the experiment with LOX IMVI, the IC50 was 10.1 µM.

`COc1cc(-c2nc(-c3ccccc3)[nH]c2-c2ccnc(NCCCNS(=O)(=O)c3ccc(Cl)cc3)n2)ccc1F`: the inhibition in experiment [2] stood at 72.8%; in experiment [3], 79.2%. For the same compound, the midpoint of inhibition in the experiment on LOX IMVI, the IC50, lay at 83.1 µM.

On to `COc1cc(-c2nc(-c3ccccc3)[nH]c2-c2ccnc(NCCCNS(=O)(=O)c3cccc(F)c3)n2)ccc1Cl`, for which the figures for the inhibition in experiment [2] and in experiment [3] were 58.3% and 84.9%, respectively. In addition, the IC50 in the experiment with LOX IMVI is 5.11 µM.

For `O=S(=O)(NCCCNc1nccc(-c2[nH]c(-c3ccccc3)nc2-c2ccc(Cl)c(O)c2)n1)c1cccc(F)c1`, the IC50 in experiment [1] came out at 0.0148 µM; in the experiment on LOX IMVI it was 33.6 µM. Also, the inhibition came out at 78.6% in experiment [2] and 101% in experiment [3].

As to `O=S(=O)(NCCCNc1nccc(-c2[nH]c(-c3ccccc3)nc2-c2ccc(F)c(O)c2)n1)c1cccc2ccccc12`, the values for the inhibition in experiment [2] and in experiment [3] were 79.8% and 99.8%, respectively. This compound came in with an IC50 in the experiment on LOX IMVI of 3.71 µM.

Take `COc1cc(-c2nc(-c3ccccc3)[nH]c2-c2ccnc(NCCCNS(=O)(=O)c3ccc(Br)cc3)n2)ccc1F`: the results for the inhibition in experiment [2] and in experiment [3] were 73.4% and 81.5%, respectively. The compound also returned an IC50 in the experiment with LOX IMVI of 33.9 µM.

Consider `O=S(=O)(NCCCNc1nccc(-c2[nH]c(-c3ccccc3)nc2-c2ccc(Cl)c(O)c2)n1)c1ccc(O)cc1`, for which the values for the IC50 (in experiment [1]; in the experiment with LOX IMVI) were 0.00781 µM and 36.8 µM, respectively. Also, the inhibition in experiment [2] is 77.6%; in experiment [3], 101%.

For `O=S(=O)(NCCCNc1nccc(-c2[nH]c(-c3ccccc3)nc2-c2ccc(F)c(O)c2)n1)c1ccc(Br)cc1`, the IC50 in experiment [1] was 0.0263 µM; in experiment [4], 0.33 µM; with LOX IMVI, 5.66 µM. Also, the inhibition came out at 84.8% in experiment [2] and 100% in experiment [3].

With `O=S(=O)(NCCCNc1nccc(-c2[nH]c(-c3ccccc3)nc2-c2ccc(F)c(O)c2)n1)c1ccc(Cl)cc1`, the results for the inhibition in experiment [2] and in experiment [3] were 84.9% and 93.9%, respectively. This compound also gave a concentration for half-maximal inhibition (IC50) in the experiment on LOX IMVI of 14.2 µM.

In the case of `COc1cc(-c2nc(-c3ccccc3)[nH]c2-c2ccnc(NCCCNS(=O)(=O)c3cccc4ccccc34)n2)ccc1F`, the figures for the inhibition in experiment [2] and in experiment [3] were 44.4% and 81%, respectively. This compound also showed an IC50 with LOX IMVI of 14.9 µM.

Regarding `COc1cc(-c2nc(-c3ccccc3)[nH]c2-c2ccnc(NCCCNS(=O)(=O)c3ccc(C)cc3)n2)ccc1Cl`, the inhibition was determined as 50.4% in experiment [2] and 88.2% in experiment [3]. Also, inhibition with LOX IMVI was half-maximal at 18.6 µM (IC50).

On to `O=S(=O)(NCCCNc1nccc(-c2[nH]c(-c3ccccc3)nc2-c2ccc(Cl)c(O)c2)n1)c1ccc(Br)cc1`, for which the values for the IC50 (in experiment [1]; in the experiment with LOX IMVI) were 0.0218 µM and 15.5 µM, respectively. The values for the inhibition in experiment [2] and in experiment [3] were 73.7% and 97.3%, respectively.

As for `COc1cc(-c2nc(-c3ccccc3)[nH]c2-c2ccnc(NCCCNS(=O)(=O)c3ccc(C(F)(F)F)cc3)n2)ccc1F`, the inhibition in experiment [2] amounted to 48.6%; in experiment [3] it was 42.4%. This compound came in with an IC50 with LOX IMVI of 75.2 µM.

Turning to `COc1cc(-c2nc(-c3ccccc3)[nH]c2-c2ccnc(NCCCNS(=O)(=O)c3ccccc3)n2)ccc1Cl`, the inhibition is 58.6% in experiment [2] and 80% in experiment [3]. This compound showed an IC50 in the experiment on LOX IMVI of 7.47 µM.

In the case of `Cc1ccc(S(=O)(=O)NCCCNc2nccc(-c3[nH]c(-c4ccccc4)nc3-c3ccc(Cl)c(O)c3)n2)cc1`, the IC50 came out at 0.00804 µM in experiment [1] and 6.02 µM with LOX IMVI. Also, the inhibition in experiment [2] was found to be 70.8%; in experiment [3] it was 101%.

On to `COc1cc(-c2nc(-c3ccccc3)[nH]c2-c2ccnc(NCCCNS(=O)(=O)c3cccc4ccccc34)n2)ccc1Cl`, for which the inhibition in experiment [2] was 27.1%; in experiment [3] it was 90%. The same compound yielded an IC50 in the experiment with LOX IMVI of 13.5 µM.

For the compound `COc1cc(-c2nc(-c3ccccc3)[nH]c2-c2ccnc(NCCCNS(=O)(=O)c3ccc(F)cc3)n2)ccc1Cl`, the inhibition stood at 62.1% in experiment [2] and 81% in experiment [3]. The same compound gave an IC50 in the experiment with LOX IMVI of 4.53 µM.

In the case of `O=S(=O)(NCCCNc1nccc(-c2[nH]c(-c3ccccc3)nc2-c2ccc(Cl)c(O)c2)n1)c1cccc2ccccc12`, the inhibition in experiment [2] worked out at 51.1%; in experiment [3], 96.2%. The compound further yielded an IC50 with LOX IMVI of 7.72 µM.

As for `COc1cc(-c2nc(-c3ccccc3)[nH]c2-c2ccnc(NCCCNS(=O)(=O)c3ccc(Br)cc3)n2)ccc1Cl`, the inhibition was 30% in experiment [2] and 88.3% in experiment [3]. The midpoint of inhibition in the experiment with LOX IMVI, the IC50, lay at 23.7 µM.

For `COc1cc(-c2nc(-c3ccccc3)[nH]c2-c2ccnc(NCCCNS(=O)(=O)c3ccc(F)cc3)n2)ccc1F`, the inhibition in experiment [2] is 84.1%; in experiment [3], 80.1%. The same compound gave an IC50 in the experiment on LOX IMVI of 3.96 µM.

As for `COc1ccc(S(=O)(=O)NCCCNc2nccc(-c3[nH]c(-c4ccccc4)nc3-c3ccc(F)c(OC)c3)n2)cc1`, the inhibition in experiment [2] was determined as 88.5%; in experiment [3] it was 89.1%. Moreover, in the experiment on LOX IMVI, it took 6.13 µM to reach half-maximal inhibition (IC50).

Regarding `COc1cc(-c2nc(-c3ccccc3)[nH]c2-c2ccnc(NCCCNS(=O)(=O)c3ccc(C)cc3)n2)ccc1F`, the inhibition came out at 79.4% in experiment [2] and 82.4% in experiment [3]. The same compound returned an IC50 in the experiment with LOX IMVI of 2.59 µM.

As for `COc1cc(-c2nc(-c3ccccc3)[nH]c2-c2ccnc(NCCCNS(=O)(=O)c3ccccc3)n2)ccc1F`, the inhibition in experiment [2] was 83.5%; in experiment [3], 77.3%. This compound also registered an IC50 in the experiment on LOX IMVI of 4.52 µM.

On to `O=S(=O)(NCCCNc1nccc(-c2[nH]c(-c3ccccc3)nc2-c2ccc(F)c(O)c2)n1)c1ccc(F)cc1`, for which the figures for the inhibition in experiment [2] and in experiment [3] were 91.4% and 97%, respectively. It took 19.2 µM to reach half-maximal inhibition with LOX IMVI (IC50).

In the case of `O=S(=O)(NCCCNc1nccc(-c2[nH]c(-c3ccccc3)nc2-c2ccc(Cl)c(O)c2)n1)c1ccc(Cl)cc1`, the inhibition in experiment [2] worked out at 70.8%; in experiment [3], 99.7%. This compound also came in with an IC50 in the experiment with LOX IMVI of 61.3 µM.
